Experimental data taken from ChEMBL document CHEMBL5674883, “The Heterochromatin Landscape in Migrating Cells and the Importance of H3K27me3 for Associated Transcriptome Alterations” (Cells, 2018).

Tests used:
Format in all cases: cell-based
[1] = target: Histone-lysine N-methyltransferase EZH2 (Mus musculus) (UniProt Q61188); assay: Inhibition of EZH2 in mouse B16-F1 migrating cells assessed as fold change in H3K27me3-dependent regulated Cxxc5-mRNA expression at 3 uM measured by […] analysis relative to control cells
Chain of Histone-lysine N-methyltransferase EZH2 (Mus musculus) (Q61188 whole entry): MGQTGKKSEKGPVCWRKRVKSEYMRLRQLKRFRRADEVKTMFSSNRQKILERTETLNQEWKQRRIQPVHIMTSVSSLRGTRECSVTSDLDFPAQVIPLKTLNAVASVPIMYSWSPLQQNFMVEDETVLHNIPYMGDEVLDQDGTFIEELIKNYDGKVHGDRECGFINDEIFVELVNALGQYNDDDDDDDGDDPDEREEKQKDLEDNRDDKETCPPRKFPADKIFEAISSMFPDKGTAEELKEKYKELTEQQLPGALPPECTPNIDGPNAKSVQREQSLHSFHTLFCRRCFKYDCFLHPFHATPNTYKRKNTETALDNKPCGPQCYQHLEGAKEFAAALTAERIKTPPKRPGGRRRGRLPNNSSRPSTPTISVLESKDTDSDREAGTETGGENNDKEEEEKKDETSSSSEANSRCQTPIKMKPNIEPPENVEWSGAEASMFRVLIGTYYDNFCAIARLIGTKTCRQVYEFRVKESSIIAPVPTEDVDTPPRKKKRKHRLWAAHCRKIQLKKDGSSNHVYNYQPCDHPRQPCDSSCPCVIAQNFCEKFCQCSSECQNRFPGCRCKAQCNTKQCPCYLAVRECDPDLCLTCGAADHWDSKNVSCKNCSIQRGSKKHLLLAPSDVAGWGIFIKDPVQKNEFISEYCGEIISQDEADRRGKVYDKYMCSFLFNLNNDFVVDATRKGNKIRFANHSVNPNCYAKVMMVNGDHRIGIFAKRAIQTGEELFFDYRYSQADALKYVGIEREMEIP
In short: (§1)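 Confluent B16-F1 cells on fibronectin-coated plates were scratched at multiple sites, washed once with DMEM and left to migrate 3 h in growth medium (37 °C, 7% CO2); unscratched cells served as control. GSK343 (3 µM) was added 3 h before lysis. Poly A mRNA was sequenced (RNA-seq), with 5 replicates for untreated and 3 for treated cells. Differential expression was called by linear model with batch correction, at FDR <0.05 and fold change ≥1.3.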

[2] = target: Histone-lysine N-methyltransferase EZH2 (Mus musculus) (UniProt Q61188); assay: Inhibition of EZH2 in mouse B16-F1 migrating cells assessed as fold change in H3K27me3-dependent regulated Pxdc1-mRNA expression at 3 uM measured by […] analysis relative to control cells; in short: as §1
[3] = target: Histone-lysine N-methyltransferase EZH2 (Mus musculus) (UniProt Q61188); assay: Inhibition of EZH2 in mouse B16-F1 migrating cells assessed as fold change in H3K27me3-independent regulated Csrnp1-mRNA expression at 3 uM measured by […] analysis relative to control cells; in short: as §1
[4] = target: Histone-lysine N-methyltransferase EZH2 (Mus musculus) (UniProt Q61188); assay: Inhibition of EZH2 in mouse B16-F1 migrating cells assessed as fold change in H3K27me3-independent regulated Fam214b-mRNA expression at 3 uM measured by […] analysis relative to control cells; in short: as §1
[5] = target: Histone-lysine N-methyltransferase EZH2 (Mus musculus) (UniProt Q61188); assay: Inhibition of EZH2 in mouse B16-F1 migrating cells assessed as fold change in H3K27me3-buffered regulated Ern1-mRNA expression at 3 uM measured by ChIP-seq analysis relative to control cells
In short: (§2)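 Confluent B16-F1 cells on fibronectin-coated plates, cultured at 37 °C and 7% CO2, were scratched at multiple sites to induce migration. They were then held 3 h in growth medium containing 3 µM GSK343, with the inhibitor added 3 h before lysis. Unscratched cells served as controls. Poly A mRNA was analysed by RNA-seq (n=3 GSK343, n=5 controls). Linear models removed batch effects, and buffered genes were those altered only under GSK343 (FDR <0.05, fold change >1.3).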

[6] = target: Histone-lysine N-methyltransferase EZH2 (Mus musculus) (UniProt Q61188); assay: Inhibition of EZH2 in mouse B16-F1 migrating cells assessed as fold change in H3K27me3-buffered regulated 1810058I24Rik-mRNA expression at 3 uM measured by ChIP-seq analysis relative to control cells; in short: as §2
[7] = target: Histone-lysine N-methyltransferase EZH2 (Mus musculus) (UniProt Q61188); assay: Inhibition of EZH2 in mouse B16-F1 migrating cells assessed as fold change in H3K27me3-buffered regulated Edrf1-mRNA expression at 3 uM measured by ChIP-seq analysis relative to control cells; in short: as §2
[8] = target: Histone-lysine N-methyltransferase EZH2 (Mus musculus) (UniProt Q61188); assay: Inhibition of EZH2 in mouse B16-F1 migrating cells assessed as fold change in H3K27me3-buffered regulated Ttc14-mRNA expression at 3 uM measured by ChIP-seq analysis relative to control cells; in short: as §1
[9] = target: Histone-lysine N-methyltransferase EZH2 (Mus musculus) (UniProt Q61188); assay: Inhibition of EZH2 in mouse B16-F1 migrating cells assessed as fold change in H3K27me3-buffered regulated Sltm-mRNA expression at 3 uM measured by ChIP-seq analysis relative to control cells; in short: as §1
[10] = target: Histone-lysine N-methyltransferase EZH2 (Mus musculus) (UniProt Q61188); assay: Inhibition of EZH2 in mouse B16-F1 migrating cells assessed as fold change in H3K27me3-buffered regulated Hunk-mRNA expression at 3 uM measured by […] analysis relative to control cells; in short: as §2
[11] = target: Histone-lysine N-methyltransferase EZH2 (Mus musculus) (UniProt Q61188); assay: Inhibition of EZH2 in mouse B16-F1 migrating cells assessed as fold change in H3K27me3-buffered regulated Fam60a-mRNA expression at 3 uM measured by […] analysis relative to control cells; in short: as §2
[12] = target: T1, RNA polymerase II (Mus musculus) (UniProt P08775+Q8CFI7+P97760+A0A3Q4L2S8+Q80UW8+P61219+P62488+Q923G2+P60898+O08740+Q63871+P62876); assay: Inhibition of RNA polymerase II in mouse B16-F1 migrating cells assessed as fold change in Grhpr-RNA stability at 0.1 mM measured by ChIP-seq analysis relative to control cells
[13] = target: T1, RNA polymerase II (Mus musculus); assay: Inhibition of RNA polymerase II in mouse B16-F1 migrating cells assessed as fold change in Galk1-RNA stability at 0.1 mM measured by ChIP-seq analysis relative to control cells
[14] = target: T1, RNA polymerase II (Mus musculus); assay: Inhibition of RNA polymerase II in mouse B16-F1 migrating cells assessed as fold change in Rpl27-RNA stability at 0.1 mM measured by […] analysis relative to control cells
[15] = target: T1, RNA polymerase II (Mus musculus); assay: Inhibition of RNA polymerase II in mouse B16-F1 migrating cells assessed as fold change in Cdk5rap3-RNA stability at 0.1 mM measured by […] analysis relative to control cells
In short: (§3)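 Mouse B16-F1 melanoma cells grown to confluence on fibronectin in DMEM/10% FCS at 37 °C, 7% CO2. Migration induced by multiple scratches and 3 h incubation; unscratched controls. DRB 0.1 mM added 3 h before lysis. RNA from poly A-selected mRNA was sequenced (RNA-seq, three replicates per DRB group). Fold change computed for DRB-treated migrating vs DRB-treated control cells; cutoffs fold change >1.3, FDR <0.05.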

[16] = target: T1, RNA polymerase II (Mus musculus); assay: Inhibition of RNA polymerase II in mouse B16-F1 migrating cells assessed as fold change in Samd14-RNA stability at 0.1 mM measured by […] analysis relative to control cells
[17] = target: T1, RNA polymerase II (Mus musculus); assay: Inhibition of RNA polymerase II in mouse B16-F1 migrating cells assessed as fold change in Kdelr1-RNA stability at 0.1 mM measured by ChIP-seq analysis relative to control cells; in short: as §3
[18] = target: T1, RNA polymerase II (Mus musculus); assay: Inhibition of RNA polymerase II in mouse B16-F1 migrating cells assessed as fold change in BC004004-RNA stability at 0.1 mM measured by […] analysis relative to control cells
[19] = target: T1, RNA polymerase II (Mus musculus); assay: Inhibition of RNA polymerase II in mouse B16-F1 migrating cells assessed as fold change in Crbn-RNA stability at 0.1 mM measured by ChIP-seq analysis relative to control cells
[20] = target: T1, RNA polymerase II (Mus musculus); assay: Inhibition of RNA polymerase II in mouse B16-F1 migrating cells assessed as fold change in Bpnt1-RNA stability at 0.1 mM measured by […] analysis relative to control cells
[21] = target: T1, RNA polymerase II (Mus musculus); assay: Inhibition of RNA polymerase II in mouse B16-F1 migrating cells assessed as fold change in Gria4-RNA stability at 0.1 mM measured by ChIP-seq analysis relative to control cells
[22] = target: T1, RNA polymerase II (Mus musculus); assay: Inhibition of RNA polymerase II in mouse B16-F1 migrating cells assessed as fold change in Dido1-RNA stability at 0.1 mM measured by […] analysis relative to control cells; in short: as §3
[23] = target: T1, RNA polymerase II (Mus musculus); assay: Inhibition of RNA polymerase II in mouse B16-F1 migrating cells assessed as fold change in Trappc8-RNA stability at 0.1 mM measured by […] analysis relative to control cells
[24] = target: T1, RNA polymerase II (Mus musculus); assay: Inhibition of RNA polymerase II in mouse B16-F1 migrating cells assessed as fold change in Cenpc1-RNA stability at 0.1 mM measured by […] analysis relative to control cells

SMILES: CCCc1cc(C)[nH]c(=O)c1CNC(=O)c1cc(-c2ccnc(N3CCN(C)CC3)c2)cc2c1cnn2C(C)C
- log2FC [1]: 0.23
- log2FC [2]: -0.09
- log2FC [3]: 0.64
- log2FC [4]: 0.53
- log2FC [5]: 0.72
- log2FC [6]: 0.47
- log2FC [7]: -0.41
- log2FC [8]: -0.44
- log2FC [9]: -0.45
- log2FC [10]: -0.5
- log2FC [11]: -0.61

SMILES: OC[C@H]1O[C@@H](n2cnc3cc(Cl)c(Cl)cc32)[C@H](O)[C@@H]1O
- log2FC [12]: 1.02
- log2FC [13]: 0.67
- log2FC [14]: 0.51
- log2FC [15]: 0.49
- log2FC [16]: 0.46
- log2FC [17]: 0.4
- log2FC [18]: 0.39
- log2FC [19]: -0.45
- log2FC [20]: -0.48
- log2FC [21]: -0.5
- log2FC [22]: -0.53
- log2FC [23]: -0.62
- log2FC [24]: -0.84
